Measured values collected from several papers.
Target: RAC-gamma serine/threonine-protein kinase (AKT3, Homo sapiens, UniProt Q9Y243)

Structure (SMILES) | assay | setting | remaining binding
c1cncc(-c2cccc(Nc3nccc(NC4CCCCC4)n3)c2)c1 | binding, competition with immobilised ligand | 10 µM | 69%
N[C@H]1CCN(c2nccc(-c3cnn4ncccc34)n2)C1 | binding | 1 µM | 100%
O=C(NCCCN1CCOCC1)c1ccc(Nc2ncc(Cl)c(-c3ccc(Cl)s3)n2)cc1 | binding, competition with immobilised ligand | 1 µM | 100%
c1ccc(N2CCN(Cc3nc4ccccc4[nH]3)CC2)nc1 | binding, competition with immobilised ligand | 1 µM | 100%
CCN1CCN(Cc2ccc(C(=O)Nc3ccc(C)c(Oc4ccc5c(c4)CC(=O)N5)c3)cc2C(F)(F)F)CC1 | binding, competition with immobilised ligand | 1 µM | 89%
Nc1ncc2c(n1)-c1c([nH]c3ccc(C#CC4CC4)cc13)CCCC2 | binding, competition with immobilised ligand | 1 µM | 69%
O=C(NCCCN1CCOCC1)c1ccc(Nc2nccc(-c3cc4ccccc4s3)n2)cc1 | binding, competition with immobilised ligand | 1 µM | 100%
F[C@@H]1CCN(c2nccc(-c3cnn4ncccc34)n2)C1 | binding | 1 µM | 93%
O=C(NCC1CCOCC1)c1n[nH]cc1NC(=O)c1c(F)cccc1F | binding, competition with immobilised ligand | 1 µM | 90%
CN(CCCC(F)(F)F)c1nccc(-c2cnn3ncccc23)n1 | binding | 1 µM | 83%
C[C@@H]1CN(c2cc(-c3n[nH]c4ccc(OC5(C)CC5)cc34)ncn2)C[C@H](C)O1 | cell-free assay, competition with immobilised ligand | 0.1 µM | 86%
C[C@H]1CCN(c2nccc(-c3cnn4ncccc34)n2)C1 | binding | 1 µM | 99%
O=C(NS(=O)(=O)c1ccc(NCC2CCOCC2)c([N+](=O)[O-])c1)c1ccc(N2CCN(Cc3ccc(C(F)(F)F)cc3-c3ccc(Cl)cc3)CC2)cc1Oc1cnc2[nH]ccc2c1 | cell-free assay, competition with immobilised ligand | 1 µM | 89%
c1cnn2ncc(-c3ccnc(N4CCC45COC5)n3)c2c1 | binding | 1 µM | 86%
CNC(=O)[C@@H]1CC[C@@H](n2c(-c3ccc4cnccc4c3)nc3ccc(C(=O)NCc4cccc(C(N)=O)c4)cc32)C1 | binding, competition with immobilised ligand | 1 µM | 100%
O=C(O)[C@@H]1[C@@H](Cn2nnc3ccccc3c2=O)CC[C@H]1C(=O)c1ccc(OCCC2CCOCC2)cc1 | cell-free assay, competition with immobilised ligand | 1 µM | 100%
O=C(c1ccc(Nc2ncc(Cl)c(-c3cc4ccccc4s3)n2)cc1)N1CCC(N2CCCC2)CC1 | binding, competition with immobilised ligand | 1 µM | 100%
CCCOc1ccc([C@H]2[C@H](C(=O)O)[C@@H](c3ccc4c(c3)OCO4)CN2CC(=O)Nc2c(CC)cccc2CC)cc1 | cell-free assay, competition with immobilised ligand | 1 µM | 82%
FC(F)(F)Oc1cccc(-c2cnc3ccc(-c4ccncc4)nn23)c1 | cell-free assay, competition with immobilised ligand | 5 µM | 99%
O=C1NC(c2ccccn2)Sc2ccccc21 (stereo not drawn) | cell-free assay, competition with immobilised ligand | 1 µM | 100%
CN(C)c1nccc(-c2cnn3ncccc23)n1 | binding | 1 µM | 100%
